Experimental data from different studies.
Target: Vascular endothelial growth factor receptor 3 (FLT4, Homo sapiens, UniProt P35916)

| SMILES | test | setting | remaining binding |
| --- | --- | --- | --- |
| O=C(c1ccc(Nc2ncc(Cl)c(-c3ccc(Cl)s3)n2)cc1)N1CCC(N2CCCC2)CC1 | binding, competition with immobilised ligand | 1 µM | 0.15% |
| COc1cnc(Nc2cccc(S(N)(=O)=O)c2)nc1N1CCN(c2ccccc2)CC1 | binding, competition with immobilised ligand | 1 µM | 85% |
| Cc1nc(N2CC[C@@H](O)C2)ncc1-c1cc(C(F)(F)F)cc2[nH]ncc12 | cell-free assay, competition with immobilised ligand | 1 µM | 100% |
| c1cncc(-c2cccc(Nc3nccc(NC4CCCCC4)n3)c2)c1 | binding, competition with immobilised ligand | 10 µM | 18% |
| C[C@@H](c1ccc(-n2cnc3c(N)ncnc32)cc1)N1CCc2nn(C)c(Cc3ccccc3)c2C1=O | binding, competition with immobilised ligand | 0.1 µM | 91% |
| C[C@@H]1CCN(c2nccc(-c3cnn4ncccc34)n2)C1 | binding | 1 µM | 100% |
| CCN(CC)CCCCNc1ncc2cc(-c3cc(OC)cc(OC)c3)c(NC(=O)NC(C)(C)C)nc2n1 | cell-free assay, competition with immobilised ligand | 1 µM | 6% |
| CCS(=O)(=O)c1cc2cc(C[C@](O)(CC(C)(C)c3ccc(F)cc3C(N)=O)C(F)(F)F)[nH]c2cn1 | cell-free assay, competition with immobilised ligand | 1 µM | 95% |
| COc1ccnn2ncc(-c3ccnc(N(C)C)n3)c12 | binding | 1 µM | 100% |
| C=CC(=O)N1CCC(C(=O)NCC(=O)N2CCN(c3nc(-c4cnc(N)nc4C(F)F)nc(N4CCOCC4)n3)CC2)CC1 | binding, competition with immobilised ligand | 1 µM | 96% |
| CN(C)c1ncc(F)c(-c2cnn3ncccc23)n1 | binding | 1 µM | 86% |
| CCN1CCN(Cc2ccc(C(=O)Nc3ccc(C)c(Oc4ccc5c(c4)CC(=O)N5)c3)cc2C(F)(F)F)CC1 | binding, competition with immobilised ligand | 1 µM | 100% |
| CC(=O)c1c(NS(C)(=O)=O)c2cc(-c3ccc(Cl)cc3)c(-c3ccc(Cl)cc3Cl)nc2n(C)c1=O | cell-free assay, competition with immobilised ligand | 1 µM | 100% |
| CN(CCCC(F)(F)F)c1nccc(-c2cnn3ncccc23)n1 | binding | 1 µM | 100% |
| CC(C)CC(=O)N1CCc2nc(-c3ccc(Br)cc3)nc(N(C)Cc3ccccc3)c2C1 | cell-free assay, competition with immobilised ligand | 0.1 µM | 100% |
| CN(C)c1nccc(-c2cnc3ncccn23)n1 | binding | 1 µM | 88% |
| O=C(Nc1c[nH]nc1C(=O)NC1CCNCC1)c1cc(F)cc(F)c1 | binding, competition with immobilised ligand | 1 µM | 100% |
| CCCOc1ccc([C@@H]2[C@@H](C(=O)O)[C@H](c3ccc4c(c3)OCO4)CN2CC(=O)Nc2c(CC)cccc2CC)cc1 | cell-free assay, competition with immobilised ligand | 1 µM | 100% |
| Cc1cnc(Nc2ccc(C(=O)N3CCC(N4CCCC4)CC3)cc2)nc1-c1cc2ccccc2s1 | binding, competition with immobilised ligand | 1 µM | 0.4% |
| CNCc1ccccc1-c1csc([C@@H](C)Nc2nc(C)nc3cc(OC)c(OC)cc23)c1 | cell-free assay, competition with immobilised ligand | 1 µM | 83% |
| O=C(c1ccc(Nc2ncc(Cl)c(-c3cc4ccccc4s3)n2)cc1)N1CCC(N2CCCC2)CC1 | binding, competition with immobilised ligand | 1 µM | 0.7% |
| N[C@H]1CCN(c2nccc(-c3cnn4ncccc34)n2)C1 | binding | 1 µM | 92% |
| C[C@@H]1CN(c2cc(-c3nn(C)c4ccc(OC5(C)CC5)cc34)ncn2)C[C@H](C)O1 | cell-free assay, competition with immobilised ligand | 1 µM | 85% |
